According to ChEMBL document CHEMBL1144414, “C-5-disubstituted barbiturates as potential molecular probes for noninvasive matrix metalloproteinase imaging” (J Med Chem, 2005):

Assays:
Homo sapiens = species on record: Homo sapiens; assay: Ratio of IC50 for human Matrix metalloprotease 2 binding and Matrix metalloprotease 9
[1] = Partition coefficient (logD7.4); format: physicochemical; details: octanol/water, pH 7.4
[2] = target: T1, 72 kDa type IV collagenase (Homo sapiens, UniProt P08253); assay: In vitro inhibition of human Matrix metalloprotease 2
Summary of the method: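 Human active MMP-2 (1 nM) preincubated with inhibitor (10 pM to 1 mM) in 50 mM Tris·HCl pH 7.5, 0.2 M NaCl, 5 mM CaCl2, 20 µM ZnSO4, 0.05% Brij 35, 37 °C, 30 min. Fluorogenic Mca-Pro-Leu-Gly-Leu-Dpa-Ala-Arg-NH2 substrate (10 µL of 50 µM into 90 µL) added. Fluorescence (ex 330/em 390 nm) followed at 37 °C. Initial 10-min rates fitted by nonlinear regression for IC50.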

[3] = target: T2, Matrix metalloproteinase-9 (Homo sapiens, UniProt P14780); assay: (§1) In vitro inhibition of human Matrix metalloprotease 9
Summary of the method: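 Human active MMP-9 (2 nM) preincubated 30 min at 37 °C with inhibitor (10 pM to 1 mM) in 50 mM Tris·HCl pH 7.5, 0.2 M NaCl, 5 mM CaCl2, 20 µM ZnSO4, 0.05% Brij 35. Fluorogenic Mca-Pro-Leu-Gly-Leu-Dpa-Ala-Arg-NH2 substrate added from a 50 µM stock. Fluorescence (ex 330/em 390 nm) followed at 37 °C. Initial 10-min linear rates versus dose; IC50 by nonlinear regression.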

[4] = target: T2, Matrix metalloproteinase-9; assay: as §1; remark: listed apart in the source
[5] = target: T1, 72 kDa type IV collagenase; assay: In vitro inhibition of human Matrix metalloprotease 2; I.A.=inactive
Summary of the method: (§2)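 Human active enzyme, MMP-2 at 1 nM or MMP-9 at 2 nM, preincubated 30 min at 37 °C with inhibitor (10 pM to 1 mM) in 50 mM Tris·HCl pH 7.5, 0.2 M NaCl, 5 mM CaCl2, 20 µM ZnSO4, 0.05% Brij 35. Mca-PLGL-Dpa-AR-NH2 substrate added, fluorescence followed at 37 °C (ex 330/em 390 nm). Initial 10-min rates fitted by nonlinear regression for IC50.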

[6] = target: T2, Matrix metalloproteinase-9; assay: In vitro inhibition of human Matrix metalloprotease 9; I.A.=inactive; summary of the method: as §2

T2 sequence (P14780 whole entry): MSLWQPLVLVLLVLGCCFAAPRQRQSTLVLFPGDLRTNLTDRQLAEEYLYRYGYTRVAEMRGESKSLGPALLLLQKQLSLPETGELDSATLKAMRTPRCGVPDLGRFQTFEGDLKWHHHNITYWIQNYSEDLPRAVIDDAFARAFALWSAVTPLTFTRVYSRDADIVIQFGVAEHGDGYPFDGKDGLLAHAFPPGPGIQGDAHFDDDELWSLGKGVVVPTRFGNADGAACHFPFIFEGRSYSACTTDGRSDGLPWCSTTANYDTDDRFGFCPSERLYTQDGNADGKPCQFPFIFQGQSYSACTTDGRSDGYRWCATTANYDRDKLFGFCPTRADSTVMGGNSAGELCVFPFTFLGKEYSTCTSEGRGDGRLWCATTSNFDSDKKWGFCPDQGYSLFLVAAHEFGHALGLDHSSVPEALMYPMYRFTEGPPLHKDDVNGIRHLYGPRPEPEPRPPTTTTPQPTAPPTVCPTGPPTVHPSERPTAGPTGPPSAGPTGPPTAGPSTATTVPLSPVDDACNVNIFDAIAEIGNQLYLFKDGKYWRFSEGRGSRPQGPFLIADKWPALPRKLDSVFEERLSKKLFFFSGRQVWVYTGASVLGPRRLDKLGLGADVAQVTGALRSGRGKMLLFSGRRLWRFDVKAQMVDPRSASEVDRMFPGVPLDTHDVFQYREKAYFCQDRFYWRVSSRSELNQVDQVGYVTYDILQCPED
T1 sequence (P08253 whole entry): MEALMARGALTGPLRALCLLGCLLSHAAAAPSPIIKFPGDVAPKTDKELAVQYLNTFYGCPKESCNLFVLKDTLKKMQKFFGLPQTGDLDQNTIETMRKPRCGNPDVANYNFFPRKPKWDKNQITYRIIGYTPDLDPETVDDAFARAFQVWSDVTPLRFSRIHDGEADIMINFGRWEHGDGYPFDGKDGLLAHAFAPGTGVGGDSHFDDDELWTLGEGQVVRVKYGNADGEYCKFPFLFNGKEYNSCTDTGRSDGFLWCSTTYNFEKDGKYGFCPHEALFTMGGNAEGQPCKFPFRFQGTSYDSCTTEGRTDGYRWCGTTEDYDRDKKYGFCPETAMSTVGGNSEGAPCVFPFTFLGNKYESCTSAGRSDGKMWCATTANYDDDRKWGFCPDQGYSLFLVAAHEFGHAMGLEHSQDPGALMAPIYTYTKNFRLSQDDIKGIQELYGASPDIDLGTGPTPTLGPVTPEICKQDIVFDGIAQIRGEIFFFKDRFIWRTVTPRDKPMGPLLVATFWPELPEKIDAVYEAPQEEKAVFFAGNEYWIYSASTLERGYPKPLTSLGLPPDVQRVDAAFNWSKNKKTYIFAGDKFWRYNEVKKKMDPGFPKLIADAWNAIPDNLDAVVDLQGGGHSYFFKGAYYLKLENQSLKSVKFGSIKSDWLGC

Row | SMILES | Selectivity (Homo sapiens) | logD [1] | IC50 [2] [µM] | IC50 [3] [µM] | IC50 [4] [µM] | IC50 [5] | IC50 [6]
1 | CC(C)N1CCN(C2(c3ccc(Oc4ccc(Br)cc4)cc3)C(=O)NC(=O)NC2=O)CC1 | 26 | 4.47 |  |  |  |  | 
2 | O=C1NC(=O)C(c2ccc(Oc3ccc(Br)cc3)cc2)(N2CCN(CCBr)CC2)C(=O)N1 | 1.2 | 4.67 | 0.03 | 0.026 |  |  | 
3 | CC(C)[C@@H](NS(=O)(=O)c1ccc(C#CCCCC[18F])cc1)C(=O)O |  |  | 1.9 |  |  |  | 
4 | O=C1NC(=O)C(c2ccc(Oc3ccc(Br)cc3)cc2)(N2CCN(c3ccc(I)cc3)CC2)C(=O)N1 | 8.6 | 7.22 | 0.086 | 0.01 |  |  | 
5 | O=C1NC(=O)C(c2ccc(Oc3ccc(Br)cc3)cc2)(N2CCN(c3ccc(F)cc3)CC2)C(=O)N1 | 0.63 | 6.11 |  |  |  |  | 
6 | O=C1NC(=O)C(c2ccc(Oc3ccc(Br)cc3)cc2)(N2CCN(CCO)CC2)C(=O)N1 | 2.3 | 3.42 |  |  |  |  | 
7 | CC(C)[C@@H](NS(=O)(=O)c1ccc(NC(=O)c2ccc(O[11CH3])cc2)cc1)C(=O)O |  |  | 0.11 |  | 0.2 |  | 
8 | C[Si](C)(C)c1ccc(N2CCN(C3(c4ccc(Oc5ccc(Br)cc5)cc4)C(=O)NC(=O)NC3=O)CC2)cc1 | 2.7 | 8.32 | 1.5 | 0.55 |  |  | 
9 | O=C1NC(=O)C(c2ccc(Oc3ccc(I)cc3)cc2)(N2CCN(CCO)CC2)C(=O)N1 | 3.5 | 3.68 |  |  |  |  | 
10 | O=C(O)CCN1CCN(C2(c3ccc(Oc4ccc(Br)cc4)cc3)C(=O)NC(=O)NC2=O)CC1 | 3.3 | 0.81 | 0.085 | 0.026 |  |  | 
11 | COCCN1CCN(C2(c3ccc(Oc4ccc(OC)cc4)cc3)C(=O)N(C)C(=O)N(C)C2=O)CC1 |  | 0.95 |  |  |  | Not Active | Not Active
12 | O=C1NC(=O)C(c2ccc(Oc3ccc(Br)cc3)cc2)(N2CCNCC2)C(=O)N1 | 2.5 | 3.04 | 0.005 | 0.002 |  |  | 
13 | COc1ccc(Oc2ccc(C3(N4CCN(CCO)CC4)C(=O)NC(=O)NC3=O)cc2)cc1 | 1.5 | 1.79 |  |  |  |  | 
14 | NCCN1CCN(C2(c3ccc(Oc4ccc(Br)cc4)cc3)C(=O)NC(=O)NC2=O)CC1 | 0.71 | 0.78 | 0.01 | 0.014 |  |  | 
15 | O=C1NC(=S)NC(=O)C1(c1ccc(Oc2ccc(Br)cc2)cc1)N1CCN(CCO)CC1 |  | 3.85 | 0.00721 |  |  |  | 
16 | O=C1NC(=O)C(c2ccc(Oc3ccc(Br)cc3)cc2)C(=O)N1 |  | 0.41 | 3.7 |  |  |  | 
17 | O=C1NC(=O)C(c2ccc(Oc3ccc(Br)cc3)cc2)(N2CCN(C(=O)c3cccc(I)c3)CC2)C(=O)N1 | 0.75 | 5.86 | 0.015 | 0.02 |  |  | 
18 | O=C1NC(=O)C(c2ccc(Oc3ccc(Br)cc3)cc2)(N2CCN(c3ccc([N+](=O)[O-])cc3)CC2)C(=O)N1 | 0.28 | 6.27 | 0.016 | 0.057 |  |  | 
